# Data reported in PMC7935732 (Targeted Oncology, 2021).
# Assays:
# [1] = test system: patients with advanced solid tumors; settings: given twice daily on a continuous schedule (every 12 h); mainly Caucasian patients; cited from earlier work
# CDK 4 = settings: in vitro; cited from earlier work
# [2] = test system: Chinese patients with advanced and/or metastatic cancers; assay: Safety and tolerability; format: in vivo, human
# In short: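 Safety set: all patients with ≥ 1 dose. Patient-reported AEs were collected during treatment; chemistry, hematology and urinalysis were done at protocol time points. Laboratory and non-laboratory AEs were graded by CTCAE v4.0 and summarized by cohort.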
smiles,measurement,setting,value
CCN1CCN(Cc2ccc(Nc3ncc(F)c(-c4cc(F)c5nc(C)n(C(C)C)c5c4)n3)nc2)CC1 [abemaciclib],Maximum tolerated dose (MTD),[1],200 mg
same,Greater potency against CDK 4 than against CDK 6,CDK 4,14 times
same,Grade 5 TEAE of respiratory failure,[2]; 150 mg cohort,^aOne patient reported Grade 5 TEAE of respiratory failure in 150 mg cohort
same,Patients who discontinued study treatment due to leukopenia,[2]; 150 mg cohort,1 patient
same,Patients with dose reduction from 150 to 100 mg during Cycle 1,[2]; 150 mg cohort,5 patients
same,"Alanine aminotransferase increased, TEAE any grade",[2]; 150 mg every 12 h (n = 12),5 (41.7) n (%)
same,"Anemia, TEAE any grade",[2]; 150 mg every 12 h (n = 12),7 (58.3) n (%)
same,"Bilirubin increased, TEAE any grade",[2]; 150 mg every 12 h (n = 12),4 (33.3) n (%)
same,"Blood creatinine increased, TEAE any grade",[2]; 150 mg every 12 h (n = 12),6 (50.0) n (%)
same,"Cough, TEAE any grade",[2]; 150 mg every 12 h (n = 12),4 (33.3) n (%)
same,"Decreased appetite, TEAE any grade",[2]; 150 mg every 12 h (n = 12),9 (75.0) n (%)
same,"Diarrhea, TEAE any grade",[2]; 150 mg every 12 h (n = 12),9 (75.0) n (%)
same,"Leukopenia (white blood cell count decreased), TEAE any grade",[2]; 150 mg every 12 h (n = 12),9 (75.0) n (%)
same,"Localized edema, TEAE any grade",[2]; 150 mg every 12 h (n = 12),3 (25.0) n (%)
same,"Malaise, TEAE any grade",[2]; 150 mg every 12 h (n = 12),7 (58.3) n (%)
same,"Nausea, TEAE any grade",[2]; 150 mg every 12 h (n = 12),3 (25.0) n (%)
same,"Neutropenia (neutrophil count decreased), TEAE any grade",[2]; 150 mg every 12 h (n = 12),10 (83.3) n (%)
same,Patients with ≥ 1 TEAE (any grade),[2]; 150 mg every 12 h (n = 12),12 (100.0) n (%)
same,"Thrombocytopenia (platelet count decreased), TEAE any grade",[2]; 150 mg every 12 h (n = 12),6 (50.0) n (%)
same,"Vomiting, TEAE any grade",[2]; 150 mg every 12 h (n = 12),4 (33.3) n (%)
same,Patients reporting SAE of pulmonary embolism,[2]; 200 mg cohort,3 patients
same,Patients reporting SAE of urinary tract infection,[2]; 200 mg cohort,1 patient
same,Patients with dose reduction from 200 to 150 mg during Cycle 1,[2]; 200 mg cohort,2 patients
same,"Alanine aminotransferase increased, TEAE any grade",[2]; 200 mg every 12 h (n = 13),2 (15.4) n (%)
same,"Anemia, TEAE any grade",[2]; 200 mg every 12 h (n = 13),5 (38.5) n (%)
same,"Bilirubin increased, TEAE any grade",[2]; 200 mg every 12 h (n = 13),1 (7.7) n (%)
same,"Blood creatinine increased, TEAE any grade",[2]; 200 mg every 12 h (n = 13),8 (61.5) n (%)
same,"Cough, TEAE any grade",[2]; 200 mg every 12 h (n = 13),4 (30.8) n (%)
same,"Decreased appetite, TEAE any grade",[2]; 200 mg every 12 h (n = 13),6 (46.2) n (%)
same,"Diarrhea, TEAE any grade",[2]; 200 mg every 12 h (n = 13),11 (84.6) n (%)
same,"Leukopenia (white blood cell count decreased), TEAE any grade",[2]; 200 mg every 12 h (n = 13),7 (53.8) n (%)
same,"Localized edema, TEAE any grade",[2]; 200 mg every 12 h (n = 13),2 (15.4) n (%)
same,"Malaise, TEAE any grade",[2]; 200 mg every 12 h (n = 13),6 (46.2) n (%)
same,"Nausea, TEAE any grade",[2]; 200 mg every 12 h (n = 13),6 (46.2) n (%)
same,"Neutropenia (neutrophil count decreased), TEAE any grade",[2]; 200 mg every 12 h (n = 13),9 (69.2) n (%)
same,Patients with ≥ 1 TEAE (any grade),[2]; 200 mg every 12 h (n = 13),13 (100.0) n (%)
same,"Thrombocytopenia (platelet count decreased), TEAE any grade",[2]; 200 mg every 12 h (n = 13),5 (38.5) n (%)
same,"Vomiting, TEAE any grade",[2]; 200 mg every 12 h (n = 13),4 (30.8) n (%)
same,Anemia TEAE,"[2]; Grade 3, 150 mg (n = 12)",2 (16.7) n (%)
same,Blood bilirubin increased TEAE,"[2]; Grade 3, 150 mg (n = 12)",1 (8.3) n (%)
same,Diarrhea TEAE,"[2]; Grade 3, 150 mg (n = 12)",1 (8.3) n (%)
same,Embolism TEAE,"[2]; Grade 3, 150 mg (n = 12)",1 (8.3) n (%)
same,Hyponatraemia TEAE,"[2]; Grade 3, 150 mg (n = 12)",2 (16.7) n (%)
same,Leukopenia (white blood cell count decreased) TEAE,"[2]; Grade 3, 150 mg (n = 12)",0 n (%)
same,Lung infection TEAE,"[2]; Grade 3, 150 mg (n = 12)",1 (8.3) n (%)
same,Malaise TEAE,"[2]; Grade 3, 150 mg (n = 12)",1 (8.3) n (%)
same,Muscular weakness TEAE,"[2]; Grade 3, 150 mg (n = 12)",1 (8.3) n (%)
same,Neutropenia (neutrophil count decreased) TEAE,"[2]; Grade 3, 150 mg (n = 12)",5 (41.7) n (%)
same,Patients with ≥ 1 TEAE of Grade ≥ 3,"[2]; Grade 3, 150 mg (n = 12)",8 (66.7) n (%)
same,Thrombocytopenia (platelet count decreased) TEAE,"[2]; Grade 3, 150 mg (n = 12)",3 (25.0) n (%)
same,Vomiting TEAE,"[2]; Grade 3, 150 mg (n = 12)",0 n (%)
same,Anemia TEAE,"[2]; Grade 3, 200 mg (n = 13)",0 n (%)
same,Blood bilirubin increased TEAE,"[2]; Grade 3, 200 mg (n = 13)",0 n (%)
same,Diarrhea TEAE,"[2]; Grade 3, 200 mg (n = 13)",3 (23.1) n (%)
same,Embolism TEAE,"[2]; Grade 3, 200 mg (n = 13)",0 n (%)
same,Hyponatraemia TEAE,"[2]; Grade 3, 200 mg (n = 13)",0 n (%)
same,Leukopenia (white blood cell count decreased) TEAE,"[2]; Grade 3, 200 mg (n = 13)",3 (23.1) n (%)
same,Lung infection TEAE,"[2]; Grade 3, 200 mg (n = 13)",0 n (%)
same,Malaise TEAE,"[2]; Grade 3, 200 mg (n = 13)",0 n (%)
same,Muscular weakness TEAE,"[2]; Grade 3, 200 mg (n = 13)",0 n (%)
same,Neutropenia (neutrophil count decreased) TEAE,"[2]; Grade 3, 200 mg (n = 13)",3 (23.1) n (%)
same,Patients with ≥ 1 TEAE of Grade ≥ 3,"[2]; Grade 3, 200 mg (n = 13)",6 (46.2) n (%)
same,Thrombocytopenia (platelet count decreased) TEAE,"[2]; Grade 3, 200 mg (n = 13)",2 (15.4) n (%)
same,Vomiting TEAE,"[2]; Grade 3, 200 mg (n = 13)",0 n (%)
same,Anemia TEAE,"[2]; Grade 3, Total (n = 25)",2 (8.0) n (%)
same,Blood bilirubin increased TEAE,"[2]; Grade 3, Total (n = 25)",1 (4.0) n (%)
same,Diarrhea TEAE,"[2]; Grade 3, Total (n = 25)",4 (16.0) n (%)
same,Hyponatraemia TEAE,"[2]; Grade 3, Total (n = 25)",2 (8.0) n (%)
same,Leukopenia (white blood cell count decreased) TEAE,"[2]; Grade 3, Total (n = 25)",3 (12.0) n (%)
same,Lung infection TEAE,"[2]; Grade 3, Total (n = 25)",1 (4.0) n (%)
same,Malaise TEAE,"[2]; Grade 3, Total (n = 25)",1 (4.0) n (%)
same,Muscular weakness TEAE,"[2]; Grade 3, Total (n = 25)",1 (4.0) n (%)
same,Neutropenia (neutrophil count decreased) TEAE,"[2]; Grade 3, Total (n = 25)",8 (32.0) n (%)
same,Patients with ≥ 1 TEAE of Grade ≥ 3,"[2]; Grade 3, Total (n = 25)",14 (56.0) n (%)
same,Thrombocytopenia (platelet count decreased) TEAE,"[2]; Grade 3, Total (n = 25)",5 (20.0) n (%)
same,Vomiting TEAE,"[2]; Grade 3, Total (n = 25)",0 n (%)
same,Anemia TEAE,"[2]; Grade 4, 150 mg (n = 12)",0 n (%)
same,Blood bilirubin increased TEAE,"[2]; Grade 4, 150 mg (n = 12)",0 n (%)
same,Diarrhea TEAE,"[2]; Grade 4, 150 mg (n = 12)",0 n (%)
